Screening data deposited in PubChem BioAssay by several laboratories.
CHOP inh = blocks CHOP induction under ER stress. CHO-K1 CHOP-promoter luciferase, tunicamycin-induced, 15-18 h. inhibition, % at 10 µM. hit rate 3.8% among 220,000. AID 2732;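 active means compounds that reduced the stress-induced luciferase reporter signal by more than about 70% of percent inhibition, limit read from the data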;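 further: 0% = tunicamycin plus vehicle and 100% = wells without tunicamycin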
UPR CHOP act = apoptotic UPR (CHOP) activation; CHO-CHOP luciferase reporter, luminescence; percent of tunicamycin response over DMSO baseline; activation, % at 10 µM; hit rate 0.34% among 330,000; AID 449763;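 active means at 10 µM dose, activation of 40% or more, normalized to positive control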;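 further: 100% = tunicamycin at 10 µg/mL and 0% = DMSO alone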
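Assay system: CHO-CHOP cells, stable luciferase reporter of PERK-eIF2a-CHOP signalling / Buffer or medium: F12 plus 10% serum / Compound dosing: one dose, 10 µM in 0.5% DMSO / Times: 6 h compound treatment, 37 °C / Technique: luciferase luminescence / Read-out: % reporter activation, DMSO baseline versus tunicamycin full activation / Benchmarks: tunicamycin and DMSO controls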
Bfl-1 A1 inh = inhibitors of the anti-apoptotic protein A1, read as caspase activation. AID 2462. caspase activation, % (test concentration not listed). MEF A1-2A-BIM cells, Caspase-Glo 3/7 luminescence, 3 h; percent of clofoctol response, vehicle zero. hit rate 0.066% among 330,000;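 active means over half of replicate activation scores above 10%, or exactly half above 10 with the replicate mean above 10; inconclusive means replicate mean below 10 yet half the replicates above 10; inactive means over half of replicates below 10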
XBP1 UPR activ = adaptive UPR (XBP1) activation. CHO-XBP1 luciferase reporter, IRE1-XBP1 UPR activation, luminescence; percent of tunicamycin response, DMSO as zero. AID 463104. activation, % at 20 µM. hit rate 0.33% among 330,000;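 active means versus positive control, 20 µM dose yields 30% or more activation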;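 further: 100% = tunicamycin at 10 µg/mL and 0% = DMSO only wells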
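incubation = overnight seeding at 37 °C, 6 h compound treatment at 37 °C | assay system = CHO-XBP1 cells stably carrying IRE1-XBP1-driven luciferase reporter | input = 1000 cells per well | detection = luciferase luminescence | dosing = single point, 20 µM final compound, 1% DMSO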
UPR CHOP confirm = confirmation of apoptotic unfolded protein response (CHOP) activators | CHO-CHOP cells, CHOP-luciferase reporter luminescence; percent of tunicamycin response, DMSO as zero | hit rate 64% among 1,000 | shares compounds with UPR CHOP act | activation, % at 10 µM; in the data active means activation above about 33%;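 further: 0% = DMSO wells and 100% = tunicamycin 10 µg/mL wells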
UPR XBP1 confirm = confirmation of adaptive unfolded protein response (XBP1) activators | hit rate 63% among 1,000 | activation, % at 20 µM | CHO-XBP1 IRE1-XBP1 luciferase reporter, luminescence | shares compounds with XBP1 UPR activ;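 active means reporter signal at least 30% of the positive control's activation in two or more of four replicate wells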;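 further: plate controls were DMSO negative control for no effect and tunicamycin 10 µg/mL positive control for full effect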
* = called active by the depositor; ? = inconclusive; · = no result shown. Many of the other results were omitted from the sample, so hits are more common in it than they were.

SMILES	CHOP inh	UPR CHOP act	Bfl-1 A1 inh	XBP1 UPR activ	UPR CHOP confirm	UPR XBP1 confirm
COc1ccc(CSCC(=O)NCCC(C)C)cc1	16.5	0.3	0.3	-3.0	·	·
CC(C)c1cccc(-c2ccc3c(c2)S(=O)(=O)c2cccc(C(=O)NCc4ccccc4Cl)c2C3=O)c1	·	48.8*	12.1*	98.9*	34.1*	108.6*
CCCCOc1ccc(-c2nnn(CCC(=O)N3CCOCC3)n2)cc1	-28.9	5.1	0.1	-0.9	·	·
c1ccc(N=Nc2ccc3cccccc2-3)cc1	·	67.3*	-0.3	83.1*	20.7	60.5*
CC(=O)N1c2c(cc(Br)cc2S(=O)(=O)NCc2cccnc2)CC1C (configuration not stated)	-2.8	-0.1	-0.2	2.2	·	·
CCN(CC)S(=O)(=O)c1ccc(-c2nnc(SCC(=O)N3CCc4ccccc43)o2)cc1	·	69.9*	-0.3	209.3*	0.7	27.5
COc1ccc(/C=N/Nc2nnc(-c3ncc[nH]3)c3ccccc23)cc1	-11.7	7.2	-0.9	7.2	·	·
CCOC(=O)c1cnc(-c2ccccc2)nc1Oc1ccc(Cl)c(Cl)c1	0.7	-1.8	1.0	-5.6	·	·
S=c1[nH]nc(C2CCCCC2)n1/N=C/c1ccccc1	·	-0.6	0.3	1.5	·	·
Cc1ccc(C(=O)N/N=C/c2nc3ccccc3n2C)cc1	-9.3	2.7	-0.1	2.0	·	·
O=C(NCc1ccccc1Br)c1cccc2c1C(=O)c1ccc(-c3ccc(OC(F)(F)F)cc3)cc1S2(=O)=O	·	97.8*	?	114.7*	88.3*	85.9*
CS(=O)(=O)N(CC(=O)Nc1ccccc1Sc1ccccc1)c1ccc(F)cc1	23.7	-0.7	0.7	-1.8	·	·
Oc1cc(-c2cccnc2)cc2cccnc12	·	95.8*	0.6	46.4*	74.0*	33.8*
Nc1cccc(-c2nc3cc(S(=O)(=O)c4ccc5oc(-c6cccc(N)c6)nc5c4)ccc3o2)c1	11.3	57.0*	-0.6	50.5*	77.6*	91.8*
O=C(NC12CC3CC(CC(C3)C1)C2)C1CC(=O)N(c2ccccc2)C1 (configuration not stated)	26.5	0.7	0.9	-4.0	·	·
Cc1ccc(C(C[N+](=O)[O-])n2nc(C)cc2C)cc1 (configuration not stated)	-28.1	56.8*	1.1	55.2*	82.7*	20.0
COC(=O)c1sccc1NC(=O)c1ccccc1[N+](=O)[O-]	24.1	-1.8	-0.5	-2.5	·	·
O=C(Nc1ccc(-c2nc3ccccc3o2)cc1)c1ccc2c(c1)OCO2	84.9*	46.2*	0.3	88.1*	6.6	23.8
CCc1ccc(NC(=O)COc2ccc(/C=C(/C#N)c3nc4ccccc4[nH]3)cc2OC)cc1	87.1*	172.1*	0.8	191.7*	1.3	-2.0
COc1ccc(N(C(=O)Cc2cccs2)C(C(=O)NC2CCCCC2)c2cccn2C)cc1OC (configuration not stated)	5.3	1.4	0.8	-1.9	·	·
Cc1ccccc1NC(=O)c1ccc(N/N=C/c2ccccc2O)c([N+](=O)[O-])c1	18.6	48.1*	2.2	45.5*	70.7*	70.7*
CC(=O)c1cccc(NC(=O)C2CCN(S(C)(=O)=O)CC2)c1	10.3	-1.8	-0.4	-1.2	·	·
CC(/C=N/n1c(-c2cc(C)[nH]n2)n[nH]c1=S)=C\c1ccco1	-14.4	1.5	0.9	-2.2	·	·
Cc1ccc(NC(=O)c2ccc(N/N=C/c3cccc(O)c3)c([N+](=O)[O-])c2)cc1	68.7	63.5*	36.0*	51.4*	52.3*	39.1*
OCCCn1c(C2CCCN2c2nc(-c3ccc(Cl)cc3)cs2)nc2cc(Cl)c(N3CCCCC3)cc21 (configuration not stated)	·	87.8*	0.9	121.6*	23.6	198.1*
Cc1ccc(S(=O)(=O)Nc2c3ccccc3nc(=O)n2-c2ccccc2)cc1	12.1	3.6	-4.3	3.3	·	·
Brc1ccc(-c2ccc(/C=N/Nc3nncc(-c4ccccc4)n3)o2)cc1	49.8	59.0*	0.4	90.9*	62.2*	127.9*
